CHO parental Ca: signal in parental CHO cells, OX1R antagonist counter-screen; parental CHO-K1, ATP-induced calcium, Fluo-8 fluorescence; inhibition, % at 5.6 µM; 0.63% of 330,000 active;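 active means inhibition above that plate's mean sample inhibition plus 3 SD, cut at about 26% in these data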;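 further: 0% = ATP-challenged DMSO wells and 100% = DMSO wells without ATP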
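Material: parental CHO cells / Compound: single nominal dose of 5.6 µM per compound / Signal: Fluo-8 fluorescence / Replicates: singlicate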
OX1R antag-1: blocks the human orexin 1 receptor; inhibition, % at 6.6 µM; 1.8% of 330,000 active; OX1R-expressing cells, FRET antagonist read-out; AID 485270; in the data active means inhibition mostly above about 38%, no sharp cut-off; inactive means mostly below about 40%;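 further: 0% = agonist challenge alone and 100% = reference antagonist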
TRPN1 ag: agonists of zebrafish TRPN1 channel | HEK293 zebrafish TRPN1-YFP, Fluo-8 calcium fluorescence; 100% = response to 87 µM carbachol | activation, % at 3 µM | 0.18% of 220,000 active;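 active means activation above its plate's cutoff, the mean activation of test wells on that plate plus 3 SD, cut at about 19% in these data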;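 further: 0% = DMSO alone and 100% = 87 µM carbachol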
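Material: zebrafish TRPN1-YFP in HEK293 cells; Doses: single test compound dose, 3 µM nominal, 0.3% DMSO; Timing: dye loading 1 h at 37 °C, then 30 min room temperature; Technique: intracellular calcium fluorescence with Fluo-8; Benchmarks: high carbachol 87 µM, low DMSO alone.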
GPR7 antagonist: human neuropeptides B/W receptor 1 antagonism | P48145 | GPR7-expressing cells, fluorescence antagonist assay | inhibition, % at 4.4 µM | 1.1% of 290,000 active; in the data active means inhibition above about 16%, passing the limit was not always enough;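 further: cells stimulated with the agonist NPW; 0% = agonist with vehicle and 100% = vehicle without agonist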
OX1R antag-2: antagonists of human orexin 1 receptor. O43613. CHO/OX1R cells, Fluo-8 calcium fluorescence, orexin A. inhibition, % at 5 µM. 0.43% of 330,000 active. AID 434989;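 active means inhibition above its plate's threshold, mean inhibition of all tested compounds on the plate plus 3 SD, cut at about 37% in these data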;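 further: 0% = orexin A challenge wells and 100% = SB-334867-A antagonist wells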
TRPML3 ag: activates the human TRPML3 channel. HEK293 TRPML3-YFP, Fluo-8 calcium fluorescence; 100% = the carbachol control signal. activation, % at 3 µM. 0.29% of 220,000 active;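 active means activation above its plate's cutoff, the mean activation of the plate's test wells plus 3 SD, cut at about 12% in these data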;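 further: 0% = DMSO only wells and 100% = carbachol wells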
Target sequence (Q8TDD5 whole entry, looked up): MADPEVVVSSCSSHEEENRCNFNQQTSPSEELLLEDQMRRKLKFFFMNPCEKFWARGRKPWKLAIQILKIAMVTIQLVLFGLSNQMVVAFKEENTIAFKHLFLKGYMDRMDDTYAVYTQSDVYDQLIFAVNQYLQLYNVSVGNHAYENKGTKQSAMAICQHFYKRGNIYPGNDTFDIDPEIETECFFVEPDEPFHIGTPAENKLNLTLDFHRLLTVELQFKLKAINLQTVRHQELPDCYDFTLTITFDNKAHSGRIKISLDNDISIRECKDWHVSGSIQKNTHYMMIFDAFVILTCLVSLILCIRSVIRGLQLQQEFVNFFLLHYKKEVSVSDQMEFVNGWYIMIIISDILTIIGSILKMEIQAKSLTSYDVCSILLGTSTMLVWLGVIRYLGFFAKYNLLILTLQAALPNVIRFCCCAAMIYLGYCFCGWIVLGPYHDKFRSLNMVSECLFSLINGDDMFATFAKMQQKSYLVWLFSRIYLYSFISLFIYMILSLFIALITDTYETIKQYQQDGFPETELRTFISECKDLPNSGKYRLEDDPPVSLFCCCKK
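Test system – HEK293 line with stable expression of human TRPML3-YFP channel · Control set – carbachol 87 µM final as high control (100%), DMSO as low control (0%) · Signal – Fluo-8 calcium dye fluorescence, ex 470-495, em 515-575 nm · Incubation – 1-h 37 °C dye load, 5-s basal, 120-s post-compound reads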
The depositor's hits bear a star. This is a sample that favours compounds with a hit; in the whole collection about 3.2% have one here.

How did C[C@@H]1NC(=O)[C@H](CCC(N)=O)NC(=O)c2cc([N+](=O)[O-])cc(I)c2NCCC[C@@H](C(N)=O)NC1=O do in these assays?
CHO parental Ca: 2; OX1R antag-1: 61*; TRPN1 ag: 1; GPR7 antagonist: -10; OX1R antag-2: 0; TRPML3 ag: 0

Results for O=C(O)c1ccc(C(=O)Nc2cccc3ccccc23)c(C(=O)O)c1 ?
GPR7 antagonist: -8

How did O=C(Nc1cccs1)Nc1ccccc1Cl do in these assays?
CHO parental Ca: -18; OX1R antag-1: 15; TRPN1 ag: 4; GPR7 antagonist: -11; OX1R antag-2: -10; TRPML3 ag: 2

What do the screens show for `O=c1c2cc(F)ccc2sn1-c1ccc(F)cc1`?
CHO parental Ca: 30; OX1R antag-1: 32*; OX1R antag-2: 14

Results for Cc1ccc(C)c(S(=O)(=O)N2CCN(c3nc(-c4cccnc4)nc4ccccc34)CC2)c1 ?
CHO parental Ca: -39; OX1R antag-1: 47*; OX1R antag-2: 31

What do the screens show for `O=c1oc2ccc(Br)cc2cc1-c1nc2ccccc2o1`?
CHO parental Ca: 15; OX1R antag-1: 15; TRPN1 ag: 0; GPR7 antagonist: 6; OX1R antag-2: 2; TRPML3 ag: 0

What do the screens show for `COc1ccccc1N1N=C(c2ccc([N+](=O)[O-])cc2)CC1c1ccccc1` (centres undefined)?
CHO parental Ca: 55*; OX1R antag-1: 7; GPR7 antagonist: 9; OX1R antag-2: 58*

What do the screens show for `COc1ccc(CNC(=O)C2CCCN2C)cc1OC` (centres undefined)?
CHO parental Ca: 5; OX1R antag-1: 11; TRPN1 ag: 2; GPR7 antagonist: 5; OX1R antag-2: 4; TRPML3 ag: 0

What do the screens show for `Cc1cc(Cl)c(S(=O)(=O)N2CCN(c3ccc(F)cc3)CC2)cc1OCC(=O)NC1CCCCC1`?
CHO parental Ca: 58*; OX1R antag-1: 15; TRPN1 ag: 2; GPR7 antagonist: 6; OX1R antag-2: 52*; TRPML3 ag: 2

Results for CCOCCCNC(=O)C(Cc1ccccc1)NS(=O)(=O)c1cccc2nsnc12 (centres undefined) ?
CHO parental Ca: -20; OX1R antag-1: 39; TRPN1 ag: -2; GPR7 antagonist: -12; OX1R antag-2: -4; TRPML3 ag: 0

What do the screens show for `CC(C)c1ccc(NC(=O)CSC(C)c2nc3ccccc3c(=O)[nH]2)cc1` (centres undefined)?
CHO parental Ca: -5; OX1R antag-1: 63*; TRPN1 ag: -1; GPR7 antagonist: -16; OX1R antag-2: 2; TRPML3 ag: -1

What do the screens show for `Cc1cc(NC(=O)c2ccc3nccnc3c2)ccc1Br`?
CHO parental Ca: -3; OX1R antag-1: 48*; OX1R antag-2: 12

What do the screens show for `CC(/C=C/c1ccccc1)=N\NC(=O)c1cc(C)[nH]n1`?
CHO parental Ca: -7; OX1R antag-1: 7; TRPN1 ag: 0; GPR7 antagonist: -12; OX1R antag-2: -13; TRPML3 ag: 0

How did Cc1ccc(-c2nc(=S)c3c(n2Cc2ccco2)CCCC3)cc1 do in these assays?
TRPN1 ag: -1; GPR7 antagonist: 17; TRPML3 ag: 0

Results for CSc1nnc2c(n1)OC(c1ccccn1)N(C(C)=O)c1ccccc1-2 (centres undefined) ?
CHO parental Ca: -3; OX1R antag-1: 19; TRPN1 ag: 0; GPR7 antagonist: -11; OX1R antag-2: -10; TRPML3 ag: 1

How did Cc1csc(=O)n1CC(=O)OCc1cccc2ccccc12 do in these assays?
CHO parental Ca: -23; OX1R antag-1: 46*; TRPN1 ag: 0; GPR7 antagonist: 8; OX1R antag-2: 2; TRPML3 ag: 0

Results for CCC(C)[C@H](NC(=O)[C@H](Cc1ccccc1)n1c(=O)[nH]c2ccccc2c1=O)C(=O)N1CCC[C@@H]1C(=O)O (some centres undefined) ?
CHO parental Ca: -7; OX1R antag-1: 16; GPR7 antagonist: -8; OX1R antag-2: 0

What do the screens show for `COc1cccc(/C=C/C(=O)c2ccc3c(c2)OCCO3)c1OC`?
CHO parental Ca: -17; OX1R antag-1: 10; GPR7 antagonist: -5; OX1R antag-2: -26

Assay outcomes deposited in PubChem by The Scripps Research Institute Molecular Screening Center.
